Test results as given in the M2OR odorant receptor database.

Key:
Conditions in all cases: stereoisomer not certain
OR10A3 (Homo sapiens) = target: T1, OR10A3 (Homo sapiens) (UniProt P58181)
T1 sequence (whole entry): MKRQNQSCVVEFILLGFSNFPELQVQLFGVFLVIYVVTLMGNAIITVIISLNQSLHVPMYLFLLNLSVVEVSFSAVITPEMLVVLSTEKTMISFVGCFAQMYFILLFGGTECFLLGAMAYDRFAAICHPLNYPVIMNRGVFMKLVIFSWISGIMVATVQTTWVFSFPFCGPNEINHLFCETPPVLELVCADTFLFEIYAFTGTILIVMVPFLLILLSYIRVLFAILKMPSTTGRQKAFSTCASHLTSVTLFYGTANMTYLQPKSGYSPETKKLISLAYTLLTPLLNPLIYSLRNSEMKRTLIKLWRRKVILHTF
Outline: (§1)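 Transient luciferase assays in mammalian cell lines were common, though methods varied by source. The values come from published papers and their supplementary material, with extra details from the original authors when needed. Responsive refers to a measured signal the original authors judged statistically different from baseline, and non-responsive (inactive) to the remainder.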

OR10A4 (Homo sapiens) = target: T2, OR10A4 (Homo sapiens) (UniProt Q9H209)
T2 sequence (whole entry): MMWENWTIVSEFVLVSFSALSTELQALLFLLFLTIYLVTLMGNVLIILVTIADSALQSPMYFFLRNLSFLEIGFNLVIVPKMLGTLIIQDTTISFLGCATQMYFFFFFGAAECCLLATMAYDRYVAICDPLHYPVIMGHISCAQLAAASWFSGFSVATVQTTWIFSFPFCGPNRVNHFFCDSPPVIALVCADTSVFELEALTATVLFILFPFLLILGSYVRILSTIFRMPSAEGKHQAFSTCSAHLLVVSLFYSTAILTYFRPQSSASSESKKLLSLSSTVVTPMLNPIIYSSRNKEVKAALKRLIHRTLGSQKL
Outline: as §1

OR10A5 (Homo sapiens) = target: T3, OR10A5 (Homo sapiens) (UniProt Q9H207)
T3 sequence (whole entry): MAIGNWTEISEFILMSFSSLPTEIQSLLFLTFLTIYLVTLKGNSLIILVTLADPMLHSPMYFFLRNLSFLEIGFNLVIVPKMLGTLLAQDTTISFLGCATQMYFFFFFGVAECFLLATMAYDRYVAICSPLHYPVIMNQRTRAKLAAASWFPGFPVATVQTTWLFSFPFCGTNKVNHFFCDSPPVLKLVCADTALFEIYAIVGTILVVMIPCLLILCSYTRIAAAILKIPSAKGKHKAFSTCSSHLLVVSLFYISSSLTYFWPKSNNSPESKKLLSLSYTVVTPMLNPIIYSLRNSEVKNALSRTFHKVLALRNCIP
Outline: as §1

OR10A6 (Homo sapiens) = target: T4, OR10A6 (Homo sapiens) (UniProt Q8NH74)
T4 sequence (whole entry): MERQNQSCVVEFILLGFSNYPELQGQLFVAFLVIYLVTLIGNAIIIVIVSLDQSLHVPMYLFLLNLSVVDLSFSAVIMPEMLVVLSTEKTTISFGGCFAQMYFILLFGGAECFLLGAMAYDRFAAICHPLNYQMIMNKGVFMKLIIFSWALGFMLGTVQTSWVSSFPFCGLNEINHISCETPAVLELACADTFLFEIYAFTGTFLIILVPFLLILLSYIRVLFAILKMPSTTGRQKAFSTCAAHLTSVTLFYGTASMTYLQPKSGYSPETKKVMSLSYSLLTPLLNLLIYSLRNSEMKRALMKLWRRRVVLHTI
Outline: as §1

OR10A7 (Homo sapiens) = target: T5, OR10A7 (Homo sapiens) (UniProt Q8NGE5)
T5 sequence (whole entry): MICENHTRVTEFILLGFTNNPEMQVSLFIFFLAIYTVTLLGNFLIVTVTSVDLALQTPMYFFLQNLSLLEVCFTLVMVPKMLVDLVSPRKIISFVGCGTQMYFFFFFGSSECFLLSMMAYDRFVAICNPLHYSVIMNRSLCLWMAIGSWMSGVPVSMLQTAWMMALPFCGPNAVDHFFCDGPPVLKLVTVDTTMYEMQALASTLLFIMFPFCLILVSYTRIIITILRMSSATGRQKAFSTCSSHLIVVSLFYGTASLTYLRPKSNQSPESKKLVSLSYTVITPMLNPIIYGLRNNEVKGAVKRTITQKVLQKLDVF
Outline: as §1

OR10AD1 (Homo sapiens) = target: T6, OR10AD1 (Homo sapiens) (UniProt Q8NGE0)
T6 sequence (whole entry): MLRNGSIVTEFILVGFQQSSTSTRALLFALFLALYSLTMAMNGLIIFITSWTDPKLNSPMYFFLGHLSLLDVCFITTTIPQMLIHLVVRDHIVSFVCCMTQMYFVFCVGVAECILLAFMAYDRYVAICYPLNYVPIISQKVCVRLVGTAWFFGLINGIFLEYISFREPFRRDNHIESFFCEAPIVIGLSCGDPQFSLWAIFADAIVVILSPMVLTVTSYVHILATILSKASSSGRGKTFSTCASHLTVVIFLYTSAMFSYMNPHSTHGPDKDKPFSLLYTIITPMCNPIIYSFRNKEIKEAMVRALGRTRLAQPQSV
Outline: as §1

OR10AG1 (Homo sapiens) = target: T7, OR10AG1 (Homo sapiens) (UniProt Q8NH19)
T7 sequence (whole entry): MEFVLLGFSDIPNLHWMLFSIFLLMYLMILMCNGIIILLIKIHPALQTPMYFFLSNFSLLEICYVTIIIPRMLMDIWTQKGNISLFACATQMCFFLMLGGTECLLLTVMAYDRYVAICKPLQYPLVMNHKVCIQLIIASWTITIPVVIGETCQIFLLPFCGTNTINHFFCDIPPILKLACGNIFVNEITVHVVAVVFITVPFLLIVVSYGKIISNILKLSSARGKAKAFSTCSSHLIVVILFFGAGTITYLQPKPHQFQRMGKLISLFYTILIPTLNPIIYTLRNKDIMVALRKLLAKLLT
Outline: as §1

OR10C1 (Homo sapiens) = target: T8, OR10C1 (Homo sapiens) (UniProt Q96KK4)
T8 sequence (whole entry): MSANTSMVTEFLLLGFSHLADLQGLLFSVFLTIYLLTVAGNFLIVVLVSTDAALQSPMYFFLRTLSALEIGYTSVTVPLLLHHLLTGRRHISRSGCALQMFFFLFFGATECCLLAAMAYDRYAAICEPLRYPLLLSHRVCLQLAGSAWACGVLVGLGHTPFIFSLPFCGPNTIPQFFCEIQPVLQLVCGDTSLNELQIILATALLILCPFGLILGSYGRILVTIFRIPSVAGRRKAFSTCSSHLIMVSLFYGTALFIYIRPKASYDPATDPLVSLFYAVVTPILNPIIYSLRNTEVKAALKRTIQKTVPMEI
Outline: as §1

OR10D3 (Homo sapiens) = target: T9, OR10D3 (Homo sapiens) (UniProt Q8NH80)
T9 sequence (whole entry): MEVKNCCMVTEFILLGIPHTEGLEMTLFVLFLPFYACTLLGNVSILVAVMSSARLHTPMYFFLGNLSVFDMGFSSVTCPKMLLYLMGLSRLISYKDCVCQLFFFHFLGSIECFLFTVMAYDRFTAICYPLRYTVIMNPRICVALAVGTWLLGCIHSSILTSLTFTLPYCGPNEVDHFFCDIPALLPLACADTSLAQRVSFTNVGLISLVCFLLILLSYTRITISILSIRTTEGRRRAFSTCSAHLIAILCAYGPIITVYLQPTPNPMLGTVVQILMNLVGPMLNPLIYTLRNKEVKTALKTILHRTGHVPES
Outline: as §1

Measured: odorant receptor agonist call;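 also: active if original authors judged signal statistically different from baseline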

CC1=C(O)C(=O)OC1C (centres undefined)
inactive: all assays above
